Measurements taken from ChEMBL document CHEMBL4229550, “An antimycobacterial pleuromutilin analogue effective against dormant bacilli” (Bioorg Med Chem, 2018).
Values after ≈ are worked out from the molar mass of the structure shown. Active and inactive are the calls of the source. The rule behind the calls is not given here.

Columns and labels:
Staphylococcus aureus [1] = assay: Antibacterial activity against Staphylococcus aureus BAA 44 incubated for 24 hrs under aerobic condition by MABA; assay type: functional; settings: BAA 44, 24 h, read-out: MIC100
Method in brief: (§1)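 Mid-log cultures at OD 0.5 were exposed to serial dilutions under aerobic conditions at 37 °C for 24 h. Resazurin was then added from a 0.08% stock for 1 h. MIC100 was the lowest concentration where the dye stayed blue (pink means growth). Absorbance was also read at 570 and 600 nm.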

Streptococcus salivarius [2] = assay: Antibacterial activity against Streptococcus salivarius […] incubated for 24 hrs under aerobic condition by MABA; assay type: functional; settings: read-out: MIC100
Method in brief: (§2)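 Resazurin was then added from a 0.08% stock for 1 h. MIC100 was the lowest concentration where the dye stayed blue (pink means growth). Absorbance was also read at 570 and 600 nm.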

Vero = assay: Cytotoxicity against African green monkey Vero cells assessed as reduction in cell viability after 72 hrs by MTT assay; assay type: cell-based; settings: Chlorocebus sabaeus
Method in brief: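 Vero cells were grown in complete EMEM with 10% FBS and exposed for 72 h to 0.78–200 µg/mL. The medium was then swapped for phenol-red-free EMEM and MTT was added. Formazan absorbance was read at 570 nm to give IC50.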

Bacillus subtilis [3] = assay: Bactericidal activity against Bacillus subtilis ATCC 6051 incubated for 24 hrs under aerobic condition by MABA; assay type: functional; settings: ATCC 6051, 24 h
[4] = tested on: Mycolicibacterium smegmatis; assay: Antibacterial activity against Mycobacterium smegmatis ATCC 607 incubated for 48 hrs under aerobic condition by MABA; assay type: functional; settings: ATCC 607, 48 h, read-out: MIC100
Method in brief: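 Mid-log culture at OD 0.5 was incubated with serial dilutions aerobically at 37 °C for 48 h. Resazurin was then added from a 0.08% stock for 1 h. MIC100 was the lowest concentration that stayed blue; absorbance was also read at 570/600 nm.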

Staphylococcus aureus [5] = assay: Bactericidal activity against Staphylococcus aureus BAA 1683 incubated for 24 hrs under aerobic condition by MABA; assay type: functional; settings: BAA 1683, 24 h
Acinetobacter baumannii [6] = assay: Antibacterial activity against Acinetobacter baumannii ATCC 19606 incubated for 24 hrs under aerobic condition by MABA; assay type: functional; settings: ATCC 19606 = CIP 70.34 = JCM 6841, 24 h, read-out: MIC100; method in brief: as §1
Enterococcus faecalis [7] = assay: Bactericidal activity against Enterococcus faecalis ATCC 349 incubated for 24 hrs under aerobic condition by MABA; assay type: functional; settings: ATCC 349, 24 h
Staphylococcus aureus [8] = assay: Bactericidal activity against Staphylococcus aureus BAA 44 incubated for 24 hrs under aerobic condition by MABA; assay type: functional; settings: BAA 44, 24 h
[9] = tested on: Mycobacterium tuberculosis; assay: Bactericidal activity against Mycobacterium tuberculosis H37Rv at 2 times MIC measured every 24 hrs up to 12 days by time kill assay relative to control; assay type: functional
Method in brief: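 Mid-log H37Rv (OD 0.5) is diluted to OD 0.25 and exposed at MIC, 2×MIC or 4×MIC. Every 24 h cultures are diluted 10- to 10,000-fold and plated on 7H10/OADC agar. Plates are incubated 15 days at 37 °C before colony counts.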

Bacillus subtilis [10] = assay: Antibacterial activity against Bacillus subtilis ATCC 6051 incubated for 24 hrs under aerobic condition by MABA; assay type: functional; settings: ATCC 6051, 24 h, read-out: MIC100; method in brief: as §1
Streptococcus salivarius [11] = assay: Bactericidal activity against Streptococcus salivarius ATCC 6301 incubated for 24 hrs under aerobic condition by MABA; assay type: functional; settings: ATCC 6301, 24 h
Klebsiella pneumoniae [12] = assay: Bactericidal activity against Klebsiella pneumoniae ATCC 12019 incubated for 24 hrs under aerobic condition by MABA; assay type: functional; settings: ATCC 12019, 24 h
Acinetobacter baumannii [13] = assay: Bactericidal activity against Acinetobacter baumannii ATCC 19606 incubated for 24 hrs under aerobic condition by MABA; assay type: functional; settings: ATCC 19606 = CIP 70.34 = JCM 6841, 24 h
Escherichia coli [14] = assay: Inhibition of protein translation/transcription in Escherichia coli S30 cell extract at 0.5 ug/ml using circular DNA with pBESTluc after 60 mins by luciferase reporter gene assay; assay type: functional
Method in brief: (§3)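 Coupled transcription/translation used E. coli S30 extract, amino acid mix and premix, with the pBESTluc template carrying firefly luciferase under the tac promoter. Compounds were added in DMSO and reactions were started with DNA. Incubation was 60 min at 37 °C, stopped on ice, and luciferase was read after adding assay substrate.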

[15] = Selectivity index, ratio of IC50 for African green monkey Vero cells to MIC100 for replicating Mycobacterium tuberculosis H37Rv by MABA; assay type: toxicity; settings: read-out: Selectivity Index
Method in brief: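 Vero cells are cultured in EMEM with 10% FBS and exposed for 72 h to 0.78–200 µg/mL. Medium is switched to phenol-red-free EMEM, MTT is added, and formazan is read at 570 nm to give IC50. The selectivity index is Vero IC50 divided by the MABA MIC.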

Enterococcus faecalis [16] = assay: Antibacterial activity against Enterococcus faecalis ATCC 349 incubated for 24 hrs under aerobic condition by MABA; assay type: functional; settings: ATCC 349, 24 h, read-out: MIC100; method in brief: as §1
Clostridioides difficile = assay: Bactericidal activity against Clostridium difficile ATCC 700057 incubated for 24 hrs […] by MABA; assay type: functional; settings: ATCC 700057, 24 h
[17] = tested on: Mycolicibacterium smegmatis; assay: Bactericidal activity against Mycobacterium smegmatis ATCC 607 incubated for 48 hrs under aerobic condition by MABA; assay type: functional; settings: ATCC 607, 48 h
Streptococcus pneumoniae [18] = assay: Antibacterial activity against Streptococcus pneumoniae ATCC 6301 incubated for 24 hrs under aerobic condition by MABA; assay type: functional; settings: ATCC 6301, 24 h, read-out: MIC100; method in brief: as §1
Enterococcus faecalis [19] = assay: Antibacterial activity against Enterococcus faecalis ATCC 19433 incubated for 24 hrs under aerobic condition by MABA; assay type: functional; settings: ATCC 19433, 24 h, read-out: MIC100; method in brief: as §1
Staphylococcus aureus [20] = assay: Antibacterial activity against Staphylococcus aureus BAA 2094 incubated for 24 hrs under aerobic condition by MABA; assay type: functional; settings: BAA 2094, 24 h, read-out: MIC100; method in brief: as §2
Enterococcus faecalis [21] = assay: Bactericidal activity against Enterococcus faecalis ATCC 19433 incubated for 24 hrs under aerobic condition by MABA; assay type: functional; settings: ATCC 19433, 24 h
[22] = tested on: Mycobacterium tuberculosis; assay: Bactericidal activity against replicating Mycobacterium tuberculosis H37Rv incubated for 15 days under aerobic condition by MABA; assay type: functional; settings: 360 h
Method in brief: (§4)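 Mtb H37Rv grown in 7H9/OADC at 37 °C with shaking to OD600 0.5. The 0.5-OD culture is exposed aerobically to serial dilutions for 15 days at 37 °C. Resazurin (0.02% stock) is then added for 4 h at 37 °C with shaking.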

Klebsiella pneumoniae [23] = assay: Antibacterial activity against Klebsiella pneumoniae ATCC 12019 incubated for 24 hrs under aerobic condition by MABA; assay type: functional; settings: ATCC 12019, 24 h, read-out: MIC100; method in brief: as §1
Escherichia coli [24] = assay: Inhibition of protein translation/transcription in Escherichia coli S30 cell extract at 0.1 ug/ml using circular DNA with pBESTluc after 60 mins by luciferase reporter gene assay; assay type: functional; method in brief: as §3
Staphylococcus aureus [25] = assay: Bactericidal activity against Staphylococcus aureus ATCC 25923 incubated for 24 hrs under aerobic condition by MABA; assay type: functional; settings: ATCC 25923, 24 h
Escherichia coli [26] = assay: Bactericidal activity against Escherichia coli ATCC 10798 incubated for 24 hrs under aerobic condition by MABA; assay type: functional; settings: ATCC 10798, 24 h
Erythrocyte = assay: Hemolytic activity in sheep erythrocytes after 2 hrs; assay type: ADME, cell-based; settings: Ovis aries
Method in brief: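 Washed heparinized sheep erythrocytes at 3% in buffer pH 7.4 were treated with 2–200 µg/mL for 2 h at 37 °C with gentle shaking. Triton X-100 (0.01–1%) was the positive control and PEG:H2O diluent the negative control. Released hemoglobin was read at OD540 and % hemolysis calculated against both controls.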

Staphylococcus aureus [27] = assay: Antibacterial activity against Staphylococcus aureus ATCC 25923 incubated for 24 hrs under aerobic condition by MABA; assay type: functional; settings: ATCC 25923, 24 h, read-out: MIC100; method in brief: as §1
Staphylococcus aureus [28] = assay: Bactericidal activity against Staphylococcus aureus incubated for 24 hrs under aerobic condition by MABA; assay type: functional
Streptococcus pneumoniae [29] = assay: Bactericidal activity against Streptococcus pneumoniae ATCC 6301 incubated for 24 hrs under aerobic condition by MABA; assay type: functional; settings: ATCC 6301, 24 h
Staphylococcus aureus [30] = assay: Antibacterial activity against Staphylococcus aureus BAA 1683 incubated for 24 hrs under aerobic condition by MABA; assay type: functional; settings: BAA 1683, 24 h, read-out: MIC100; method in brief: as §1
Staphylococcus aureus [31] = assay: Antibacterial activity against Staphylococcus aureus incubated for 24 hrs under aerobic condition by MABA; assay type: functional; settings: read-out: MIC100; method in brief: as §2
Escherichia coli [32] = assay: Antibacterial activity against Escherichia coli ATCC 10798 incubated for 24 hrs under aerobic condition by MABA; assay type: functional; settings: ATCC 10798, 24 h, read-out: MIC100; method in brief: as §1
[33] = tested on: Mycobacterium tuberculosis; assay: Antibacterial activity against Mycobacterium tuberculosis; assay type: functional; settings: read-out: MIC100; method in brief: as §4
Staphylococcus aureus [34] = assay: Bactericidal activity against Staphylococcus aureus BAA 2094 incubated for 24 hrs under aerobic condition by MABA; assay type: functional; settings: BAA 2094, 24 h
[35] = Metabolic stability in Sprague-Dawley rat liver microsomes at 500 ng/ml preincubated for 5 mins followed by NADPH addition […] by C-MS/MS analysis; assay type: ADME, microsome; settings: 10 min

C=C[C@]1(C)C[C@@H](OC(=O)CSC(C)(C)CNC(=O)[C@H](N)CC(C)C)[C@]2(C)[C@H](C)CC[C@]3(CCC(=O)[C@H]32)[C@@H](C)[C@@H]1O
MIC (Staphylococcus aureus [1]): > 25 µg/mL | MIC (Streptococcus salivarius [2]): 6.25 µg/mL (≈ 10.8 µM) | IC50 (Vero): 25 µg/mL (≈ 43.2 µM) | MBC (Bacillus subtilis [3]): 25 µg/mL (≈ 43.2 µM) | MIC [4]: 6.25 µg/mL (≈ 10.8 µM) | MBC (Staphylococcus aureus [5]): > 25 µg/mL | MIC (Acinetobacter baumannii [6]): 12.5 µg/mL (≈ 21.6 µM) | MBC (Enterococcus faecalis [7]): > 25 µg/mL | MBC (Staphylococcus aureus [8]): > 25 µg/mL | Activity [9]: 100% | MIC (Bacillus subtilis [10]): 12.5 µg/mL (≈ 21.6 µM) | MBC (Streptococcus salivarius [11]): > 25 µg/mL | MBC (Klebsiella pneumoniae [12]): > 25 µg/mL | MBC (Acinetobacter baumannii [13]): 25 µg/mL (≈ 43.2 µM) | inhibition (Escherichia coli [14]): Active | selectivity ratio [15]: 16 | MIC (Enterococcus faecalis [16]): > 25 µg/mL | MBC (Clostridioides difficile): 1.56 µg/mL (≈ 2.69 µM) | MBC [17]: > 25 µg/mL | MIC (Streptococcus pneumoniae [18]): 25 µg/mL (≈ 43.2 µM) | MIC (Enterococcus faecalis [19]): 12.5 µg/mL (≈ 21.6 µM) | MIC (Staphylococcus aureus [20]): > 25 µg/mL | MBC (Enterococcus faecalis [21]): 25 µg/mL (≈ 43.2 µM) | MBC [22]: 1.46 µg/mL (≈ 2.52 µM) | MIC (Klebsiella pneumoniae [23]): 25 µg/mL (≈ 43.2 µM) | inhibition (Escherichia coli [24]): Active | MBC (Staphylococcus aureus [25]): > 25 µg/mL | MBC (Escherichia coli [26]): > 25 µg/mL | IC50 (Erythrocyte): > 200 µM | MIC (Staphylococcus aureus [27]): > 25 µg/mL | MBC (Staphylococcus aureus [28]): 0.8 µg/mL (≈ 1.38 µM) | MBC (Streptococcus pneumoniae [29]): > 25 µg/mL | MIC (Staphylococcus aureus [30]): > 25 µg/mL | MIC (Staphylococcus aureus [31]): 0.4 µg/mL (≈ 0.691 µM) | MIC (Escherichia coli [32]): 12.5 µg/mL (≈ 21.6 µM) | MIC [33]: < 6.25 µg/mL | MBC (Staphylococcus aureus [34]): > 25 µg/mL | Stability [35]: Unstable
